Test results as given in ChEMBL document CHEMBL1156274, “Potent arylsulfonamide inhibitors of tumor necrosis factor-alpha converting enzyme able to reduce activated leukocyte cell adhesion molecule shedding in cancer cell models” (J Med Chem, 2010).

Legend:
[1] = target: T1, Interstitial collagenase (Homo sapiens, UniProt P03956); assay: Inhibition of MMP1 by fluorometric assay
T1 sequence (P03956 whole entry): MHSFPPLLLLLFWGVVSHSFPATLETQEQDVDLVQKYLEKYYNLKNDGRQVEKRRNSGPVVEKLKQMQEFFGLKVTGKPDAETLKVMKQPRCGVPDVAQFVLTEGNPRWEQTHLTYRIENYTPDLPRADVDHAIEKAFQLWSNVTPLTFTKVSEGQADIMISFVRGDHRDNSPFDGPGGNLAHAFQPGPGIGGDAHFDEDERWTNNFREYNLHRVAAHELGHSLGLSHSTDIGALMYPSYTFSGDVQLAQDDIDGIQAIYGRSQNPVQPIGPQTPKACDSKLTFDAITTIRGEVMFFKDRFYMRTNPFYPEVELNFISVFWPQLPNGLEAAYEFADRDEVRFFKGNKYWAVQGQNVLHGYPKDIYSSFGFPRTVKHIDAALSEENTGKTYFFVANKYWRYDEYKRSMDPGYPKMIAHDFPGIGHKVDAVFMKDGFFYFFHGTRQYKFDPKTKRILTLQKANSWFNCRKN

[2] = target: 72 kDa type IV collagenase (Homo sapiens, UniProt P08253)
[3] = target: Matrix metalloproteinase-9 (Homo sapiens, UniProt P14780); assay: Inhibition of MMP9 by fluorometric assay
[4] = target: Matrix metalloproteinase-14 (Homo sapiens, UniProt P50281); assay: Inhibition of human recombinant MMP14 by fluorometric assay
In short: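 Fluorogenic substrate Mca-Lys-Pro-Leu-Gly-Leu-Dap(Dnp)-Ala-Arg-NH2 (2 μM final). Enzymes: APMA-activated (2 mM, 2 h, 37 °C) pro-MMP-1 at 2.0 nM; MMP-14 catalytic domain at 1.0 nM. Each enzyme preincubated 4 h at 25 °C with seven inhibitor concentrations in Tris 50 mM pH 7.5, NaCl, CaCl2, Brij-35, 1% DMSO. Fluorescence (ex 325/em 395 nm) read every 15 s for 20 min.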

[5] = target: T2, Disintegrin and metalloproteinase domain-containing protein 17 (Homo sapiens, UniProt P78536); assay: Inhibition of human recombinant ADAM17 by fluorometric assay
[6] = target: T3, Disintegrin and metalloproteinase domain-containing protein 10 (Homo sapiens, UniProt O14672); assay: Inhibition of human recombinant ADAM10 by fluorometric assay
T3 sequence (O14672 whole entry): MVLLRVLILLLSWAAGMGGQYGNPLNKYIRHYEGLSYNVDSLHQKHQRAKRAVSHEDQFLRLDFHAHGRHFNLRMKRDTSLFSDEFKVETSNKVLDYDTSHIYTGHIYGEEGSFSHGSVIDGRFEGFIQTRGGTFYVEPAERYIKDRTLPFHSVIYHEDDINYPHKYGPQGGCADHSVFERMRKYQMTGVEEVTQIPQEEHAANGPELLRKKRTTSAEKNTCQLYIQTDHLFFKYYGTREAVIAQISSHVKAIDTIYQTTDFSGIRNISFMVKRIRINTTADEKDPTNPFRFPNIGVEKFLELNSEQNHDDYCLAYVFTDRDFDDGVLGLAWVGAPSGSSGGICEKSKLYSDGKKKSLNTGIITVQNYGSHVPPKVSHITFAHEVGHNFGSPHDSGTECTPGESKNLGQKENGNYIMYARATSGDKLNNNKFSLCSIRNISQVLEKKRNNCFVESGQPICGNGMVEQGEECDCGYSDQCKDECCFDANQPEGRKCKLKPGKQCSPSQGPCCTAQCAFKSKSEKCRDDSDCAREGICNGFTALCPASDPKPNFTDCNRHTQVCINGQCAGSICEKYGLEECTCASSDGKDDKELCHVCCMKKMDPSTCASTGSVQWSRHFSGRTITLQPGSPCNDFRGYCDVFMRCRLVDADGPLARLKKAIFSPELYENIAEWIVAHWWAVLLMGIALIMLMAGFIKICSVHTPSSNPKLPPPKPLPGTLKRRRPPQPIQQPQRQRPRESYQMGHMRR
In short: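 Recombinant human ADAM-10 (20 nM) preincubated with seven inhibitor concentrations for 1 h at 37 °C in Tris 25 mM, ZnCl2 25 μM, Brij-35 0.005%, pH 9. Fluorogenic substrate Mca-Lys-Pro-Leu-Gly-Leu-Dap(Dnp)-Ala-Arg-NH2 at 10 μM final. Fluorescence (ex 325/em 395 nm) monitored every 15 s for 20 min. IC50 from initial velocities versus inhibitor-free control; mean of three independent experiments in duplicate.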

[7] = target: T2, Disintegrin and metalloproteinase domain-containing protein 17; assay: Inhibition of ADAM17 in human A2774 cells assessed as inhibition of constitutive sALCAM release by ELISA; format: cell-based
[8] = target: T2, Disintegrin and metalloproteinase domain-containing protein 17; assay: Inhibition of ADAM17 in human A2774 cells assessed as inhibition of pervanadate-induced sALCAM release by ELISA; format: cell-based
[9] = target: T2, Disintegrin and metalloproteinase domain-containing protein 17; assay: Inhibition of ADAM17 in human A2774 cells assessed as inhibition of EGF-induced sALCAM release by ELISA; format: cell-based
[10] = target: T2, Disintegrin and metalloproteinase domain-containing protein 17; assay: Inhibition of ADAM17 in human SKOV3 cells assessed as inhibition of constitutive sALCAM release by ELISA; format: cell-based, SK-OV-3
[11] = test system: SK-OV-3; assay: Cytotoxicity against human SKOV3 cells after 72 hrs by MTT assay; format: cell-based; settings: sk-ov-3, 72 h
In short: (§1)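 Cell lines grown in RPMI 1640 with 10% heat-inactivated FCS, 2 mM glutamine and penicillin-streptomycin at 37 °C, 5% CO2. Seeded at 2 × 10^3 cells/well and exposed to a range of inhibitor concentrations (DMSO stocks) for 24, 48 or 72 h at 37 °C. MTT added for 4 h, formazan dissolved in DMSO, absorbance read at 540 nm; mean of triplicates.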

[12] = target: T2, Disintegrin and metalloproteinase domain-containing protein 17; assay: Inhibition of ADAM17 in human SKOV3 cells assessed as inhibition of EGF-induced sALCAM release by ELISA; format: cell-based, SK-OV-3
[13] = target: T2, Disintegrin and metalloproteinase domain-containing protein 17; assay: Inhibition of ADAM17 in human MCF7 cells assessed as inhibition of constitutive sALCAM release by ELISA; format: cell-based
[14] = target: T2, Disintegrin and metalloproteinase domain-containing protein 17; assay: Inhibition of ADAM17 in human MCF7 cells assessed as inhibition of pervanadate-induced sALCAM release by ELISA; format: cell-based
[15] = target: T2, Disintegrin and metalloproteinase domain-containing protein 17; assay: Inhibition of ADAM17 in human MCF7 cells assessed as inhibition of EGF-induced sALCAM release by ELISA; format: cell-based
[16] = target: T2, Disintegrin and metalloproteinase domain-containing protein 17; assay: Inhibition of ADAM17 in human MDA-MB-468 cells assessed as inhibition of constitutive sALCAM release by ELISA; format: cell-based
[17] = target: T2, Disintegrin and metalloproteinase domain-containing protein 17; assay: Inhibition of ADAM17 in human MDA-MB-468 cells assessed as inhibition of pervanadate-induced sALCAM release by ELISA; format: cell-based
[18] = target: T2, Disintegrin and metalloproteinase domain-containing protein 17; assay: Inhibition of ADAM17 in human MDA-MB-468 cells assessed as inhibition of EGF-induced sALCAM release by ELISA; format: cell-based
[19] = target: T2, Disintegrin and metalloproteinase domain-containing protein 17; assay: Inhibition of ADAM17 in human GI-CA-N cells assessed as inhibition of constitutive sALCAM release by ELISA; format: cell-based
[20] = target: T2, Disintegrin and metalloproteinase domain-containing protein 17; assay: Inhibition of ADAM17 in human GI-CA-N cells assessed as inhibition of pervanadate-induced sALCAM release by ELISA; format: cell-based
[21] = Cytotoxicity against human A2774 cells after 72 hrs by MTT assay; format: cell-based; settings: a2774, 72 h; in short: as §1
[22] = test system: MCF7; assay: Cytotoxicity against human MCF7 cells after 72 hrs by MTT assay; format: cell-based; settings: mcf7, 72 h; in short: as §1
[23] = test system: MDA-MB-468; assay: Cytotoxicity against human MDA-MB-468 cells after 72 hrs by MTT assay; format: cell-based; settings: mda-mb-468, 72 h; in short: as §1
[24] = Cytotoxicity against human GI-CA-N cells after 72 hrs by MTT assay; format: cell-based; in short: as §1
[25] = target: T2, Disintegrin and metalloproteinase domain-containing protein 17; settings: A2774

T2 sequence (P78536 whole entry, the tested form may be a part): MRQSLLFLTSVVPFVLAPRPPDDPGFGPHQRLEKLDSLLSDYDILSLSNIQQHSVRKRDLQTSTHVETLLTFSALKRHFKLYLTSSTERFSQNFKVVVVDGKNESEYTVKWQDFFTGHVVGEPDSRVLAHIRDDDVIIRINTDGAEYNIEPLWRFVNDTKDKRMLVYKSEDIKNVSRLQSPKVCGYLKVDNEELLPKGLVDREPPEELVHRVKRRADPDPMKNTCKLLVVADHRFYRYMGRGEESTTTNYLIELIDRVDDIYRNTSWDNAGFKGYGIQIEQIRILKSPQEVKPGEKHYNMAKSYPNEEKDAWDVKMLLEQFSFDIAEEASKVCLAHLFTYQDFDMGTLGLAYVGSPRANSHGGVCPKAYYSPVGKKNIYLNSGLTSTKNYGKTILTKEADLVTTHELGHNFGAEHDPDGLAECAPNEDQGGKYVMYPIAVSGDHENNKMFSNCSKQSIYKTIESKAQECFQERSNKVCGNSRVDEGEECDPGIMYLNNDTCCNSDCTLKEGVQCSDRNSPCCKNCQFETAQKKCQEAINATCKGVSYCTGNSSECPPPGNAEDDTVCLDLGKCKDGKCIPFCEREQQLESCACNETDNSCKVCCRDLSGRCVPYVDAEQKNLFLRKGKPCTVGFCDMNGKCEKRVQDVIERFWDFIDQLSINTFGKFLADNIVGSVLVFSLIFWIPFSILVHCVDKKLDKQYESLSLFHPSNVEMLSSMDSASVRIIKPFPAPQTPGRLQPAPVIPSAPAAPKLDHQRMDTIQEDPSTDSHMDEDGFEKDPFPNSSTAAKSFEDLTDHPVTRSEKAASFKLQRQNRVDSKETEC
Matrix metalloproteinase-9, sequence (P14780 whole entry): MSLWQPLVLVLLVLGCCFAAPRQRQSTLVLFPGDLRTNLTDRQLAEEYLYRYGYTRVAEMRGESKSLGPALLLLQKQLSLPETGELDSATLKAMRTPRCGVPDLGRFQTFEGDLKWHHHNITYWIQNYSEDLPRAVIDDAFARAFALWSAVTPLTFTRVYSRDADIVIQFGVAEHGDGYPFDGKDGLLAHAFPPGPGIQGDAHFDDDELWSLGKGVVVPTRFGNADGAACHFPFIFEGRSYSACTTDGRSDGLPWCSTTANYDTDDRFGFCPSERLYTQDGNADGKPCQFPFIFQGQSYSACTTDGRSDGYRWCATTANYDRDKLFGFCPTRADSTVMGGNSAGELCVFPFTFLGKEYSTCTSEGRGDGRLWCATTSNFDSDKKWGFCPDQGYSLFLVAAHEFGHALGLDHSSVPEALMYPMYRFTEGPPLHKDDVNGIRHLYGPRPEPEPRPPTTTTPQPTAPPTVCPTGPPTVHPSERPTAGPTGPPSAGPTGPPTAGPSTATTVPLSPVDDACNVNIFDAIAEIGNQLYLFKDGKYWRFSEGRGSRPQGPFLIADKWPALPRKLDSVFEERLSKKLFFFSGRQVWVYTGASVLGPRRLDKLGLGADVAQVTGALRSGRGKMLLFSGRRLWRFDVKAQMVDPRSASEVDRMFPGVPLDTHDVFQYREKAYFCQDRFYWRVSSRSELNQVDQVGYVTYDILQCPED
72 kDa type IV collagenase, sequence (P08253 whole entry): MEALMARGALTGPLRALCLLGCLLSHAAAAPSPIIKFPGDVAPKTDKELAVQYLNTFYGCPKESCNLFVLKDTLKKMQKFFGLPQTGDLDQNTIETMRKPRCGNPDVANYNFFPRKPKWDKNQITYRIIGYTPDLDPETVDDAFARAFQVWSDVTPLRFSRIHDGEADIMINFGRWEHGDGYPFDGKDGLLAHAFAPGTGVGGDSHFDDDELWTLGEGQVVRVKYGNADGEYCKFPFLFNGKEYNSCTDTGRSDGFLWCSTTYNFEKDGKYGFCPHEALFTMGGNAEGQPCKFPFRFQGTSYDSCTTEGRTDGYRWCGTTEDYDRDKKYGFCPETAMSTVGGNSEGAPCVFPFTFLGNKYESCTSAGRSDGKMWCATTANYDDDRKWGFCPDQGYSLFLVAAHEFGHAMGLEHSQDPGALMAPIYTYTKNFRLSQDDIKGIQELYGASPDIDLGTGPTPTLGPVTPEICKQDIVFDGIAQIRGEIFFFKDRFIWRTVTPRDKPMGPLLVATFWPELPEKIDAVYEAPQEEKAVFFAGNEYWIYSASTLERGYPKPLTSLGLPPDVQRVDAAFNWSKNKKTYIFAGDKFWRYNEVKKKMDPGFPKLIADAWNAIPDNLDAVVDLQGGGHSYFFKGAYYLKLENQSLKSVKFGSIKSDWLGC

In the case of `CC#CCOc1ccc(S(=O)(=O)N[C@H](CCN2C(=O)c3ccccc3C2=O)C(=O)NO)cc1`, the IC50 [1] is reported as 350 nM, the IC50 [2] is reported as 4.2 nM and the IC50 [3] is reported as 3.5 nM. For the same compound, the IC50 [4] was 4.3 nM, the IC50 [5] was 0.7 nM and the IC50 [6] was 190 nM. It also gave an IC50 [7] of 1100 nM, an IC50 [8] of 15 nM and an IC50 [9] of 550 nM. The IC50 [10] was 2600 nM, the Activity [11] was “Not Active” and the IC50 [12] was 4.3 nM. It also gave an IC50 [13] of 1400 nM, an IC50 [14] of 51 nM and an IC50 [15] of 760 nM. For the same compound, the IC50 [16] was 1700 nM, the IC50 [17] was 800 nM and the IC50 [18] was 280 nM. The IC50 [19] was 97 nM, the IC50 [20] was 73 nM and the Activity [21] was “Not Active”. The Activity [22] was “Not Active”, the Activity [23] was “Not Active” and the Activity [24] was “Not Active”. It also gave an IC50 [25] of 15 nM.
